Experimental findings from ChEMBL document CHEMBL1268956, “3-Urea-1-(phenylmethyl)-pyridones as novel, potent, and selective EP3 receptor antagonists” (Bioorg Med Chem Lett, 2010) are described below.

Each structure is given as a SMILES string.

Test [1] addresses T1, Prostaglandin E2 receptor EP1 subtype (Homo sapiens, UniProt P34995).
T1 sequence (P34995 whole entry): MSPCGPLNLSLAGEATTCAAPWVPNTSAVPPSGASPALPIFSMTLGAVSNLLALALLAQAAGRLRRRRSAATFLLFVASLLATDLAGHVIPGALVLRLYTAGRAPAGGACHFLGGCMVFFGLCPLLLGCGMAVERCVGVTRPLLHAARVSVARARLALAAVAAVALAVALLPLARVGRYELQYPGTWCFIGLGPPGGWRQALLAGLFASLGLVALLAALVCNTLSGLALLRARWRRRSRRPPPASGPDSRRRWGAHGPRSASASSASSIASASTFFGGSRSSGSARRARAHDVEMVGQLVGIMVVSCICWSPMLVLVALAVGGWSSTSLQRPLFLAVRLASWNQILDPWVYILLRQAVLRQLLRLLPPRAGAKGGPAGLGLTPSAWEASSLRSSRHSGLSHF
Put plainly: Displacement of radioligand from human EP1 receptor.

Test [2] deals with Prostaglandin E2 receptor EP2 subtype (Homo sapiens, UniProt P43116). Briefly: Displacement of radioligand from human EP2 receptor.
Chain of Prostaglandin E2 receptor EP2 subtype (P43116 whole entry): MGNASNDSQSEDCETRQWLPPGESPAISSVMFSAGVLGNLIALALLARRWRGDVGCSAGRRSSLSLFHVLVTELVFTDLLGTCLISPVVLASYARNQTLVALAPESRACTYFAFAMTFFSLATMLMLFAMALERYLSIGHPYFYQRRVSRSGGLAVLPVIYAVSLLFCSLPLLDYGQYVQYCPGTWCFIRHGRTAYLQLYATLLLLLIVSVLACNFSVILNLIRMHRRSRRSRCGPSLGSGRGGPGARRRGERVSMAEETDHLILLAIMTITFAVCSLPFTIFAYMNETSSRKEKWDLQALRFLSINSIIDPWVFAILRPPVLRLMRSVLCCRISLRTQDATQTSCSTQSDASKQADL
Test [3] addresses Prostaglandin E2 receptor EP4 subtype (Homo sapiens, UniProt P35408). Put plainly: Displacement of radioligand from human EP4 receptor.
Test [4] addresses Prostaglandin F2-alpha receptor (Homo sapiens, UniProt P43088). Briefly: Displacement of radioligand from human FP receptor.
For another test, the target named is T2, Thromboxane A2 receptor (Homo sapiens, UniProt P21731).
T2 sequence (P21731 whole entry): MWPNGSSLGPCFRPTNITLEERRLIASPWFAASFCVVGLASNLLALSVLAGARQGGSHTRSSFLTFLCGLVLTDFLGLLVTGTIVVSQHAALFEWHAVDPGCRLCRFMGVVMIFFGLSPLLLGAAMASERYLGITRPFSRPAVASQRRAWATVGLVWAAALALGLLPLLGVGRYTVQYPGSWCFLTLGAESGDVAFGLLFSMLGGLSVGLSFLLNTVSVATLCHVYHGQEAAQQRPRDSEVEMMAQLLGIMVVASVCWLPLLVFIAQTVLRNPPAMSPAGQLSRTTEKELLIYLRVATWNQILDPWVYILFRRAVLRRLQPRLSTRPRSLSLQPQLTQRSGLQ
Put plainly: Displacement of radioligand from human TP receptor.

Test [5] addresses T3, Prostaglandin E2 receptor EP3 subtype (Rattus norvegicus, UniProt P34980).
T3 sequence (P34980 whole entry): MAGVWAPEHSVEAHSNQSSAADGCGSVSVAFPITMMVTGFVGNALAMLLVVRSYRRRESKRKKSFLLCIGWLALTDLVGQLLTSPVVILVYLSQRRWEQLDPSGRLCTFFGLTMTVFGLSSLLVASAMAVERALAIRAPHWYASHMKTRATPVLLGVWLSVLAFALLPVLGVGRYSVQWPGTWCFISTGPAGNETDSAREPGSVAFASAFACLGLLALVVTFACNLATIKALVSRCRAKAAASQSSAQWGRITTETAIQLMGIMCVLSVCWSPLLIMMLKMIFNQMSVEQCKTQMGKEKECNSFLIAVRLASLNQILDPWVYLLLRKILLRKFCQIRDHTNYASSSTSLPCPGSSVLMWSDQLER
Put plainly: Inhibition of rat EP3 receptor.

Test [6] addresses T4, Prostaglandin E2 receptor EP3 subtype (Homo sapiens, UniProt P43115).
T4 sequence (P43115 whole entry): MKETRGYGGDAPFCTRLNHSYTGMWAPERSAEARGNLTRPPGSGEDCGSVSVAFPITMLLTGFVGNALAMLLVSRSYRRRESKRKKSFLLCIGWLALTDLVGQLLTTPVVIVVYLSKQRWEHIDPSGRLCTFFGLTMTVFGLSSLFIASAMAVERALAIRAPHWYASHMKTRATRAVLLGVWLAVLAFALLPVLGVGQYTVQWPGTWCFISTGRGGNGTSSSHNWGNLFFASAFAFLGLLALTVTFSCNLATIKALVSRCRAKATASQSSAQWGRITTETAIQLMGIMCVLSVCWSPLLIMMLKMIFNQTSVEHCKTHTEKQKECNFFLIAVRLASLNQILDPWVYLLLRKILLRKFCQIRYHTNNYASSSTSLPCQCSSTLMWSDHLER
Put plainly: Antagonist activity at human EP3 receptor expressed in human U2OS cells assessed as inhibition of PGE2-induced intracellular calcium mobilization by FLIPR assay. Format: functional, cell-based. (Calcium flux is commonly read through the fluorescence of an indicator in the cells.)

Test [7] concerns the target Prostaglandin G/H synthase 1 (Homo sapiens, UniProt P23219). Briefly: Inhibition of human COX1 in human whole blood by ELISA. The test is classed as tissue-based. Put shortly: (§1)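 Human whole blood; COX1 and COX2 inhibition read out in ELISA format.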
A general note: An ELISA detects its analyte on a solid surface through an enzyme-linked reagent.

Test [8] has as its target T5, Prostaglandin G/H synthase 2 (Homo sapiens, UniProt P35354).
T5 sequence (P35354 whole entry): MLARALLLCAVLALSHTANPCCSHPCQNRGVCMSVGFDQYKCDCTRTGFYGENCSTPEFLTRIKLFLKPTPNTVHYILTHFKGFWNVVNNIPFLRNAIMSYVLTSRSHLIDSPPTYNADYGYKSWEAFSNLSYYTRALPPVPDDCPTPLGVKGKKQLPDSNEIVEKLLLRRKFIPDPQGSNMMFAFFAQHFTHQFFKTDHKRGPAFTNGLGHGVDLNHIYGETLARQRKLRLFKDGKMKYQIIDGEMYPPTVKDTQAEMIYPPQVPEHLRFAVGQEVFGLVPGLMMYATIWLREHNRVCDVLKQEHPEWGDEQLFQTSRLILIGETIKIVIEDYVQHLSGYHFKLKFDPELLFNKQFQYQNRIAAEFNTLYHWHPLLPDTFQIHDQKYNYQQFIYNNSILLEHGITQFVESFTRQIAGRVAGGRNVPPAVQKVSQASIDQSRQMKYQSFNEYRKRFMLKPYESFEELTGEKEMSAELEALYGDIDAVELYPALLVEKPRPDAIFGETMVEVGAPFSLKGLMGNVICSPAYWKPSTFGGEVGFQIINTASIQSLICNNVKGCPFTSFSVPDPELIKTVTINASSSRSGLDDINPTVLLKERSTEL
Briefly: Inhibition of human COX2 in human whole blood by ELISA. The test is classed as tissue-based. Put shortly: as §1

The target in the next test is T6, Cytochrome P450 1A2 (Homo sapiens, UniProt P05177).
T6 sequence (P05177 whole entry): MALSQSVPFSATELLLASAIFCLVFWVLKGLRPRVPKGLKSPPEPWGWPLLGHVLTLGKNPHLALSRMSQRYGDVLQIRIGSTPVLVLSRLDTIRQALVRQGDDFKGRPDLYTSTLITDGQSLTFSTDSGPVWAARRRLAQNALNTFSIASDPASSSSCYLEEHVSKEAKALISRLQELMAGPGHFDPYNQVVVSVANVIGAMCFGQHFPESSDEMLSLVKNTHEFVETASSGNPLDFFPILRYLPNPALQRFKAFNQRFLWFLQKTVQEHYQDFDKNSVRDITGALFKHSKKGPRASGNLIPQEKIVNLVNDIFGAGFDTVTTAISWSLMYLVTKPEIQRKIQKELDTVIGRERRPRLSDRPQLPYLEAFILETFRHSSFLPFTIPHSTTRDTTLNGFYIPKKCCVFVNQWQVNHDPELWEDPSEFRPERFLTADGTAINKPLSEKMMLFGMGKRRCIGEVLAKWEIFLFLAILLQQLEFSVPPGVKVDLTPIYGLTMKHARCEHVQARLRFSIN
Put plainly: Inhibition of CYP1A2. The test is classed as ADME.

Test [9] has as its target Prostaglandin D2 receptor (Homo sapiens) (UniProt Q13258). Briefly: Displacement of radioligand from human DP receptor.

Chain of Prostaglandin E2 receptor EP4 subtype (P35408 whole entry): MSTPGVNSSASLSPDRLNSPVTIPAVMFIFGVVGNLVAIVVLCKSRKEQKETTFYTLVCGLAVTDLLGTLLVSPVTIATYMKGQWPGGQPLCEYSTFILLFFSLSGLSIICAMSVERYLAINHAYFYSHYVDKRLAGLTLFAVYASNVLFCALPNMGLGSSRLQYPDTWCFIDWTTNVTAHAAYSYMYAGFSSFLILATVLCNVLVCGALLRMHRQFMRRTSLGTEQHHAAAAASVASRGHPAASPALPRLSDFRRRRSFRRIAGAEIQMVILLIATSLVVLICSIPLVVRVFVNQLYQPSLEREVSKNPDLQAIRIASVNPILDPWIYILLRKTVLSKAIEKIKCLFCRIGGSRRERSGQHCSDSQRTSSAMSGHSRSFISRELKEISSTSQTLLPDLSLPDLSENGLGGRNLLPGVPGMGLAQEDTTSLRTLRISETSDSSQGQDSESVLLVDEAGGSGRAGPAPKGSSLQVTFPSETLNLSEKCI
Chain of Prostaglandin G/H synthase 1 (P23219 whole entry): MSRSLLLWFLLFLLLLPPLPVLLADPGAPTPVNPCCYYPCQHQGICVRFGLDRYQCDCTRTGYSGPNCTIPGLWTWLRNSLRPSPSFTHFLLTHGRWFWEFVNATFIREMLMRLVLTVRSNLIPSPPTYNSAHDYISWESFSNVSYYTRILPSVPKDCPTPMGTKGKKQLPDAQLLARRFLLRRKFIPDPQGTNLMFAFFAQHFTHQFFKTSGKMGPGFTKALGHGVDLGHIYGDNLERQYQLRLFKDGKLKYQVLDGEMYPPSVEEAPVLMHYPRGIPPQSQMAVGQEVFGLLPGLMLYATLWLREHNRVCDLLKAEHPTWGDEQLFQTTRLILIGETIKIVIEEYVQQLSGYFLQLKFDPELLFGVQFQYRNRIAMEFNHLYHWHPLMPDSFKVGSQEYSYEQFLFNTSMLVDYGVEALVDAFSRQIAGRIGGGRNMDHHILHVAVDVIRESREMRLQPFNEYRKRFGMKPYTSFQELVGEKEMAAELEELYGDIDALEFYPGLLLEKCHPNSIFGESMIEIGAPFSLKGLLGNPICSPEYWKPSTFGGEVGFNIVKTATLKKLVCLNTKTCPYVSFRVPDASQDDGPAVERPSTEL
Chain of Prostaglandin F2-alpha receptor (P43088 whole entry): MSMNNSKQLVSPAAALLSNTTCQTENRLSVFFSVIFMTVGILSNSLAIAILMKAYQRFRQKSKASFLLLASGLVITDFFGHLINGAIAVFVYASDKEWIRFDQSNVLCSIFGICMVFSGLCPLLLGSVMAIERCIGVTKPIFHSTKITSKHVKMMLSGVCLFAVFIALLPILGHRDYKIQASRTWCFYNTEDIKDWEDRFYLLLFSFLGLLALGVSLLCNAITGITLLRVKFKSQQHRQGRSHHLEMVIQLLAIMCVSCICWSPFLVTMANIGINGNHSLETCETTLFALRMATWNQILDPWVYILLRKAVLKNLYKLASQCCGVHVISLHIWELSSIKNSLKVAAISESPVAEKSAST
Chain of Prostaglandin D2 receptor (Homo sapiens) (Q13258 whole entry, looked up): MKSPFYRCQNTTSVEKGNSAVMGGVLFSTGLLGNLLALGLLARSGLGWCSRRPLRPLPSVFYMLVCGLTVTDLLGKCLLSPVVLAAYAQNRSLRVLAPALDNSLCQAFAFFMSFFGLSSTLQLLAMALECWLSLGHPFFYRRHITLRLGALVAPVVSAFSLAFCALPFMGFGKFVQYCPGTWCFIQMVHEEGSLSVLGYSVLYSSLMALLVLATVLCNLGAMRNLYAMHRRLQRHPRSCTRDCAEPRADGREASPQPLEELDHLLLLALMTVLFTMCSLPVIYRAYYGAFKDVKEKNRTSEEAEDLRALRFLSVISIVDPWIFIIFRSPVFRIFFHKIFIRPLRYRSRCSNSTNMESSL

For orientation: Ki means the equilibrium dissociation constant of an inhibitor or competing ligand from its target. For orientation: pKi means the Ki on a negative log10 scale, so that one unit is a factor of ten. Read a high pKi as a low Ki. On to `CCc1cccc(NC(=O)Nc2cccn(Cc3ccccc3Cl)c2=O)c1`, for which the Ki in test [1] is over 10 µM; in [2] it was over 10 µM; in test [3], over 10 µM; in [4], over 10 µM; at Thromboxane A2 receptor, over 10 µM; in test [5], 0.158 µM. The Ki was 0.0501 µM in test [6], over 100 µM in test [7], over 100 µM in test [8] and 2 µM on Cytochrome P450 1A2. In addition, the pKi in test [9] was under 5.
